Calls of active or inactive are those of the source. The rule behind the calls is not given here.
Columns and labels:
Bile acid receptor = molecular target: T1, Bile acid receptor (Homo sapiens, UniProt Q96RI1); assay: Transactivation of human FXR expressed in human HeLa cells co-expressing BSEP after 24 hrs by dual-glo luciferase reporter gene assay; type: cell-based
T1 sequence (Q96RI1 whole entry): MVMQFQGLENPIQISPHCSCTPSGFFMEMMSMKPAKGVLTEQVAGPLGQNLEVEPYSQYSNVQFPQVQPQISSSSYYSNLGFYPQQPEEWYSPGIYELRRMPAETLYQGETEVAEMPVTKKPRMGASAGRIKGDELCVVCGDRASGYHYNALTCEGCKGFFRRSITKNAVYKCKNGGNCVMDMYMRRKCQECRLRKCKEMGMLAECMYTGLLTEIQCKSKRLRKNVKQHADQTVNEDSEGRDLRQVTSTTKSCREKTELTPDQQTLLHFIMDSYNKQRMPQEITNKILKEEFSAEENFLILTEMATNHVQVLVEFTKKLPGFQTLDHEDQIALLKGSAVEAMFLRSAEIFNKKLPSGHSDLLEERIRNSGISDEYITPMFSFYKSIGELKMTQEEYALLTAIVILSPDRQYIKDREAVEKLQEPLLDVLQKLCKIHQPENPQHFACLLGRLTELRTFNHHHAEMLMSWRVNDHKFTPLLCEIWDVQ
Summary of the method: (§1)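 HeLa cells in DMEM/10% FCS at 37 °C, 5% CO2; switched to 0.5% charcoal-stripped FCS before calcium phosphate co-transfection with pcDNA3-hFXR, pSG5-hRXR, BSEP promoter–firefly luciferase reporter and pRL-SV40 renilla. Compound in 0.1% DMSO, phenol red-free medium, 24 h.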

[1] = molecular target: T2, Bifunctional epoxide hydrolase 2 (Homo sapiens, UniProt P34913); assay: Inhibition of recombinant human sEH using PHOME as substrate preincubated for 30 mins followed by substrate addition measured for 30 mins by fluorescence photometric method
T2 sequence (P34913 whole entry): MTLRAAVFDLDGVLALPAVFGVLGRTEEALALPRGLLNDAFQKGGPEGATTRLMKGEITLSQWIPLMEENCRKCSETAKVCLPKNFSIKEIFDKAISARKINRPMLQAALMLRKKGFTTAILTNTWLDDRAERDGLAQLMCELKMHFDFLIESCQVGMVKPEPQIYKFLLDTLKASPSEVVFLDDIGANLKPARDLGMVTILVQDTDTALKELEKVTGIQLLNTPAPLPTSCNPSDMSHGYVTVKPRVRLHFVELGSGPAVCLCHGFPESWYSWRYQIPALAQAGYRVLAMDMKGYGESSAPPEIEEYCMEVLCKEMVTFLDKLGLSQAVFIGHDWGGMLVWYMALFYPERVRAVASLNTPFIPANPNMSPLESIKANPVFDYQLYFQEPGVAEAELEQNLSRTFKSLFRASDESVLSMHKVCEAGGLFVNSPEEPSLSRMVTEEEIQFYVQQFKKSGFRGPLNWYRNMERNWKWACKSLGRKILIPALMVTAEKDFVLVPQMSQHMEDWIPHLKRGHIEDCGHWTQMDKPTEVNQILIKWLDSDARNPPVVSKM
Summary of the method: (§2)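 Recombinant human sEH in Bis-Tris buffer pH 7, 0.1 mg/mL BSA, 0.01% Triton X-100 (final), preincubated 30 min at room temperature with compound (1% DMSO final). PHOME added at 50 μM final; 6-methoxynaphthaldehyde fluorescence read each minute for 30 min.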

[2] = molecular target: T3, Bile acid receptor (Homo sapiens) (UniProt Q96RI1); assay: Transactivation of human FXR expressed in human HeLa cells co-expressing BSEP at 50 uM after 24 hrs by dual-glo luciferase reporter gene assay relative to GW4064; type: cell-based; summary of the method: as §1
T3 sequence (whole entry): T1 sequence (Q96RI1 whole entry)

[3] = molecular target: T4, Bifunctional epoxide hydrolase 2 (Homo sapiens) (UniProt P34913); assay: Inhibition of recombinant human sEH at 50 uM using PHOME as substrate preincubated for 30 mins followed by substrate addition measured for 30 mins by fluorescence photometric method; summary of the method: as §2
T4 sequence (whole entry): T2 sequence (P34913 whole entry)

Liver = assay: Drug level in Sprague-Dawley rat liver microsomes treated with 4-(tert-Butyl)-N-(2-chloro-4-(methylsulfonamido)benzyl)-benzamide at 10 uM preincubated with NADPH regenerating system for 5 mins followed by addition of liver microsomes by LC-MS/MS method; type: ADME, microsome
[4] = molecular target: T4, Bifunctional epoxide hydrolase 2 (Homo sapiens); assay: Inhibition of sEH in human HepG2 cells assessed as NF-kappaB mRNA expression at 1 uM after 8 to 16 hrs by SYBR green based qRT-PCR analysis relative to DMSO control; type: cell-based
Summary of the method: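 HepG2 cells treated with compound or 0.1% DMSO vehicle; NF-κB mRNA quantified by SYBR Green qRT-PCR, comparative ΔΔCt with GAPDH reference; expressed as % of vehicle (100%).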

| SMILES | EC50 (Bile acid receptor) [nM] | IC50 ([1]; read-out: IC50) [nM] | Emax [2] | inhibition [3] [%] | Drug metabolism (Liver) | inhibition [4] [%] | IC50 [1] |
| --- | --- | --- | --- | --- | --- | --- | --- |
| CC(C)(C)c1ccc(C(=O)NCc2ccc(C(=O)O)cc2F)cc1 | 7.8 | 1430 | 26% |  |  |  |  |
| CC(NC(=O)c1ccc(C(C)(C)C)cc1)c1ccc(C(=O)O)cc1 (centres undefined) | 76 |  | 24% | 37 |  |  |  |
| CC(C)(C)c1ccc(C(=O)NCc2ccc(C(=O)O)c(F)c2)cc1 | 140 | 20300 | 28% |  |  |  |  |
| CC(C)(C)c1ccc(C(=O)NCc2ccc(C#N)cc2)cc1 |  | 910 | inactive |  |  |  |  |
| CC(C)(CO)c1ccc(C(=O)NCc2ccc(NS(C)(=O)=O)cc2Cl)cc1 |  |  |  |  | Metabolite_Detected |  |  |
| CN(C)c1ccc(C(=O)NCc2ccc(C(=O)O)cc2)cc1 |  |  | inactive | 19 |  |  |  |
| CC(C)(C)c1ccc(C(=O)NCc2ccc(C(=O)O)cc2Cl)cc1 | 7500 | 170 | 25% |  |  |  |  |
| CCOc1ccc(CNC(=O)c2ccc(C(C)(C)C)cc2)cc1 | 160 | 570 | 31% |  |  |  |  |
| O=C(O)c1ccc(CNC(=O)c2ccccc2)cc1 |  |  | 12% | 16 |  |  |  |
| CC(C)(C)c1ccc(C(=O)NCc2ccc(C(=O)O)c(Cl)c2)cc1 | 8.8 |  | 21% | 50 |  |  |  |
| COc1ccc(C(=O)NCc2ccc(C(=O)O)cc2)cc1OC | 370 |  | 18% | 26 |  |  |  |
| COc1ccc(CNC(=O)c2ccc(C(C)(C)C)cc2)cc1 | 150 | 430 | 19% |  |  |  |  |
| CC(C)(C)c1ccc(C(=O)NCc2ccc(CO)cc2)cc1 |  | 2050 | inactive |  |  |  |  |
| O=C(O)c1ccc(CNC(=O)c2ccc(-c3ccccc3)cc2)cc1 |  |  | 24% |  |  |  |  |
| O=C(O)c1ccc(CNC(=O)C2CCNCC2)cc1 |  |  | inactive | < 3 |  |  |  |
| Cc1cc(CNC(=O)c2ccc(C(C)(C)C)cc2)ccc1C(=O)O | 160 |  | 14% | 53 |  |  |  |
| CC(C)(C)c1ccc(C(=O)NCc2ccc(S(C)(=O)=O)cc2)cc1 | 3800 | 1200 | 34% |  |  |  |  |
| CC(C)(C)c1ccc(C(=O)NCc2ccc(OC(F)(F)F)cc2)cc1 | 160 | 220 | 26% |  |  |  |  |
| C[S+]([O-])c1ccc(CNC(=O)c2ccc(C(C)(C)C)cc2)cc1 (centres undefined) | 1300 | 220 | 24% |  |  |  |  |

| SMILES | EC50 (Bile acid receptor) [nM] | IC50 ([1]; read-out: IC50) [nM] | Emax [2] | inhibition [3] [%] | Drug metabolism (Liver) | inhibition [4] [%] | IC50 [1] |
| --- | --- | --- | --- | --- | --- | --- | --- |
| CC(C)(C)c1ccc(C(=O)NCc2cccc(C(=O)O)c2)cc1 | 1700 |  | 14% | 26 |  |  |  |
| CC(C)(C)c1ccc(C(=O)NCc2ccc(NS(C)(=O)=O)cc2)cc1 | 44 | 650 | 22% |  |  |  |  |
| COc1cc(C(=O)NCc2ccc(C(=O)O)cc2)ccc1C(C)(C)C | 1200 | 5040 | 23% |  |  |  |  |
| Cc1cccc(C(=O)NCc2ccc(C(=O)O)cc2)c1 |  |  | inactive | 37 |  |  |  |
| CC(C)(C)c1ccc(C(=O)NCc2ccc(NC(=O)C(F)(F)F)cc2)cc1 | 260 | 660 | 20% |  |  |  |  |
| O=C(O)c1ccc(CNC(=O)c2cccc(-c3ccccc3)c2)cc1 | 670 | 10000 | 14% |  |  |  |  |
| C[C@@H]1C[C@H]2[C@@H]3CCC4=CC(=O)C=C[C@]4(C)[C@@]3(F)[C@@H](O)C[C@]2(C)[C@@]1(O)C(=O)CO |  |  |  |  |  | 59.4 |  |
| CC(C)Oc1ccc(CNC(=O)c2ccc(C(C)(C)C)cc2)cc1 | 170 |  | 26% |  |  |  | Nd(Insoluble) |
| CC(C)(C)c1ccc(C(=O)NCc2ccc(N)cc2)cc1 |  | 3500 | inactive |  |  |  |  |
| CC(C)(C)c1ccc(C(=O)NCc2ccc(SC(F)(F)F)cc2)cc1 | 0.4 | 390 | 19% |  |  |  |  |
| CC(C)(C)c1ccc(NC(=O)Nc2ccc(C(=O)O)cc2)cc1 | 3800 | 18500 | 14% |  |  |  |  |
| CN(C)C(=O)c1ccc(CNC(=O)c2ccc(C(C)(C)C)cc2)cc1 | 170 | 4600 | 17% |  |  |  |  |
| O=C(O)c1ccc(CNC(=O)c2ccc(C(F)(F)F)c(C(F)(F)F)c2)cc1 |  |  | inactive | 55 |  |  |  |
| CSc1ccc(CNC(=O)c2ccc(C(C)(C)C)cc2)cc1 | 100 | 120 | 33% |  |  |  |  |
| CC(C)(C)c1ccc(C(=O)NCc2ccc(C(N)=O)cc2)cc1 | 3800 | 1200 | 27% |  |  |  |  |
| Cc1ccc(C(=O)NCc2ccc(C(=O)O)cc2)cc1 |  |  | 15% | 24 |  |  |  |
| O=C(O)c1ccc(CNC(=O)c2ccccc2-c2ccccc2)cc1 |  |  | 22% | 19 |  |  |  |
| CC(C)(C)c1ccc(C(=O)NCc2ccc(N)cc2Cl)cc1 |  |  |  |  | Metabolite_Detected |  |  |
| CC(C)(C)c1ccc(C(=O)NCc2ccc(-c3nnn[nH]3)cc2)cc1 | 120 | 18200 | 23% |  |  |  |  |

| SMILES | EC50 (Bile acid receptor) [nM] | IC50 ([1]; read-out: IC50) [nM] | Emax [2] | inhibition [3] [%] | Drug metabolism (Liver) | inhibition [4] [%] | IC50 [1] |
| --- | --- | --- | --- | --- | --- | --- | --- |
| O=C(O)c1ccc(CNC(=O)c2ccc3ccccc3c2)cc1 | 1360 |  | 18% | 45 |  |  |  |
| CC(C)(C)c1ccc(C(=O)NCc2ccc(OCC(=O)O)cc2)cc1 | 730 | 19000 | 21% |  |  |  |  |
| CC(C)(C)c1ccc(C(=O)NCc2ccc(S(N)(=O)=O)cc2F)cc1 | 970 | 137 | 34% |  |  |  |  |
| CC(C)(C)c1ccc(C(=O)NCc2ccc(S(N)(=O)=O)cc2)cc1 | 1400 | 280 | 16% |  |  |  |  |
| CC(C)(C)c1ccc(C(=O)NCc2ccc(CC(=O)O)cc2)cc1 | 6400 | 20000 | 19% |  |  |  |  |
| CC(C)(C)c1ccc(C(=O)NCc2ccc(CCC(=O)O)cc2)cc1 | 350 | 1630 | 16% |  |  |  |  |
| Cc1ccc(C(=O)NCc2ccc(C(=O)O)cc2)c(C)c1 |  |  | inactive | 7 |  |  |  |
| Cc1cc(C(=O)O)ccc1CNC(=O)c1ccc(C(C)(C)C)cc1 |  | 680 | inactive |  |  |  |  |
| CNC(=O)c1ccc(CNC(=O)c2ccc(C(C)(C)C)cc2)cc1 | 340 | 1900 | 29% |  |  |  |  |
| CC(C)(C)c1ccc(C(=O)NCc2ccc(C(=O)O)cc2)cc1 | 370 | 4200 | 13% |  |  |  |  |
| CC(=O)NS(=O)(=O)c1ccc(CNC(=O)c2ccc(C(C)(C)C)cc2)cc1 |  | 12700 | inactive |  |  |  |  |
| CC(C)(C)c1ccc(C(=O)NCc2ccc(C=O)cc2)cc1 | 5300 | 510 | 22% |  |  |  |  |
| Cc1ccccc1C(=O)NCc1ccc(C(=O)O)cc1 |  |  | inactive | 14 |  |  |  |
| O=C(O)c1ccc(CNC(=O)C2CCCCC2)cc1 |  |  | inactive | 37 |  |  |  |
| Cc1ccc(C(=O)NCc2ccc(C(=O)O)cc2)cc1C | 320 |  | 12% | 52 |  |  |  |
| CC(=O)Nc1ccc(CNC(=O)c2ccc(C(C)(C)C)cc2)cc1 | 2900 | 1120 | 31% |  |  |  |  |
| O=C(O)c1ccc(CNC(=O)c2ccc(Cl)c(Cl)c2)cc1 |  | 10500 | inactive |  |  |  |  |
| CC(=O)c1ccc(CNC(=O)c2ccc(C(C)(C)C)cc2)cc1 | 100 | 157 | 29% |  |  |  |  |

— ChEMBL document CHEMBL4017509, “A Dual Modulator of Farnesoid X Receptor and Soluble Epoxide Hydrolase To Counter Nonalcoholic Steatohepatitis” (J Med Chem, 2017)
